From PMC3498903 (Journal of medicinal chemistry, 2012)
“Also recorded” adds a separate entry of the source. Counter-ions that a name gives are not always drawn. Like-named read-outs stand apart in the source and are kept apart here.

Key:
[1] = system: HFF cells; experiment: In vitro toxicity assay on HFF host cells; type: cell-based, human; conditions: HFF used as host cells in the parasite assay
[2] = system: mice; experiment: In vivo toxicity in uninfected mice dosed orally; conditions: for Day of Death: Challenge None, B7 mice; for toxic effects on oral dosing (survival, well-being criteria): gavage daily for nine days, 100mg/kg
[3] = system: T. gondii TgGoatUS4 oocysts; experiment: Mouse model of T. gondii oocyst infection, TgGoatUS4 oocysts; type: in vivo, Toxoplasma gondii; conditions: 25 or 100 mg/kg, versus untreated infected mice
How it was run: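 Mice, 5 per group, were challenged orally with TgGoatUS4 oocysts that had been sporulated in 2% sulfuric acid and neutralised with 3.3% NaOH. Test compound was given at 100 or 25 mg/kg as a 1 mL suspension by oral gavage in 1% DMSO/5% PEG 400/94% of 0.5% CMC. Controls were compound-only and untreated infected mice. Survival was observed daily, with tachyzoites sought in tissue smears.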

[4] = system: THdhxgTRP tachyzoites transfected with pLK47; experiment: Insertional mutagenesis experiments: selection of resistant mutants; type: cell-based, Toxoplasma gondii; conditions: prolonged incubation (six weeks); data not shown
[5] = system: T. gondii tachyzoites; experiment: In vitro inhibition of T. gondii tachyzoites; type: cell-based, Toxoplasma gondii; conditions: for MIC50 / MIC90: T. gondii tachyzoites in vitro; for activity against T. gondii tachyzoites in words: in vitro, only MIC50 ≤ 1 μM considered active
[6] = system: P. falciparum D6 (CDC/Sierra Leone); experiment: Malaria SYBR Green I-based fluorescence; type: cell-based; conditions: Plasmodium falciparum, D6, 72 h, read-out: D6 IC50
[7] = system: P. falciparum TM91-C235; experiment: Malaria SYBR Green I-based fluorescence; type: cell-based, Plasmodium falciparum; conditions: for IC50: Plasmodium falciparum, 72 h; for efficacy against TM91-C235 compared with D6: comparison of IC50 values of the two strains
[8] = system: RH-YFP tachyzoites; experiment: Determination of static or cidal effects on RH-YFP tachyzoites; type: cell-based, Toxoplasma gondii; conditions: 1 μM; for static or cidal effect: Conditions A-D, growth assessed at days 11, 17, 25; for duration of treatment giving a cidal effect: compound removed after treatment
[9] = Hydrolytic stability on incubation in THF and buffer; conditions: mixture of THF and buffer (pH 7.4 or pH 8.5); data not shown
[10] = system: T. gondii Me-49 oocysts; experiment: Mouse model of T. gondii oocyst infection, ME49 oocysts; type: in vivo, Toxoplasma gondii; conditions: 25 or 100 mg/kg, versus untreated infected mice
How it was run: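 […] female mice (~25 g), 5 per group. Each mouse received test compound at 100 or 25 mg/kg (2.5 or […], 1.0 mL) by oral gavage in 1% DMSO/5% PEG 400/94% of 0.5% CMC, with or without 100 acid-sporulated, NaOH-neutralised ME49 oocysts orally. Controls were compound-only and oocyst-only groups. Mice were observed daily for survival. Infection was confirmed by tachyzoites in tissue smears.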

Question: What does the source list for “2-((2,4-bis(trifluoromethyl)phenyl)carbamoyl)-4-chlorophenyl(2-hydrazinyl-2-oxoethyl) (methyl)carbamate hydrochloride [Compound 14b]”?
Answer: Toxicity [1]: >1000 nM; Day of Death ([2]; 25 mg/kg oral gavage): None; Day of Death ([2]; 100 mg/kg oral gavage): None; toxic effects on oral dosing (survival, well-being criteria) [2]: all mice were alive and appeared healthy; increased survival [3]: 1 days; growth of insertional mutant parasites in the presence of compound [4]: No parasite growth

Question: What does the source list for “5-chloro-2-hydroxy-N-(3,4,5-trimethoxyphenyl)benzamide [Compound 3q]”?
Answer: MIC50 [5]: >1 µM; MIC90 [5]: >1 µM; activity against T. gondii tachyzoites in words [5]: devoid of activity; also recorded: inactive

Question: What does the source list for “5-chloro-2-hydroxy-N-(5-methoxy-2-methylphenyl)benzamide [Compound 3x]”?
Answer: MIC50 [5]: >1 µM; MIC90 [5]: >1 µM

Question: Which MIC50 [5] does the source give for “5-chloro-N-(3-cyano-4-fluorophenyl)-2-hydroxybenzamide [Compound 3t]” here?
Answer: >1 µM

Question: And the MIC90 [5]?
Answer: >1 µM

Question: Which IC50 [6] does the source give for `CCN(CC)CCCC(C)Nc1ccnc2cc(Cl)ccc12` (stereo not drawn) [Chloroquine, reference compound] here?
Answer: 7 nM

Question: And the IC50 ([7]; read-out: C235 IC50)?
Answer: 89 nM

Question: What does the source list for `CC(C)(C)c1cccc(NC(=O)c2cc(Cl)ccc2O)c1` [Compound 3i, N-(3-tert-butylphenyl)-5-chloro-2-hydroxybenzamide]?
Answer: activity against T. gondii tachyzoites in words [5]: much more active than 3l; Toxicity [1]: >1000 nM; IC50 ([7]; read-out: C235 IC50, multi-drug resistant strain TM91-C235, 72 hours): > 6500 nM; efficacy against TM91-C235 compared with D6 [7]: two-fold higher IC50; static or cidal effect [8]: parasitostatic; also recorded: static effect; growth of insertional mutant parasites in the presence of compound [4]: No parasite growth

Question: What does the source list for `O=C(Nc1cc(C(F)(F)F)cc(C(F)(F)F)c1)c1cc(Cl)ccc1O` [Compound 3j]?
Answer: activity against T. gondii tachyzoites in words [5]: promising activity; Toxicity [1]: >1000 nM; efficacy against TM91-C235 compared with D6 [7]: equally effective; static or cidal effect [8]: parasitocidal; also recorded: cidal; duration of treatment giving a cidal effect [8]: cidal effect after four days of treatment; growth of insertional mutant parasites in the presence of compound [4]: No parasite growth

Question: With `O=C(Nc1ccc([N+](=O)[O-])cc1Cl)c1ccccc1O` [Compound 3k, N-(2-chloro-4-nitrophenyl)-2-hydroxybenzamide] as the compound, how does the “activity against T. gondii tachyzoites in words” value (“activity” for short) [5] read?
Answer: eliminated activity altogether

Question: Which “activity” value [5] does the source give for `COc1ccc(NC(=O)c2cc(Cl)ccc2O)cc1OC` [Compound 3v, 5-chloro-N-(3,4-dimethoxyphenyl)-2-hydroxybenzamide] here?
Answer: devoid of activity

Question: Which MIC50 [5] does the source give for `O=C(Nc1cccc(OC(F)F)c1)c1cc(Cl)ccc1O` [Compound 3z, 5-chloro-N-(3-(difluoromethoxy)phenyl)-2-hydroxybenzamide] here?
Answer: >1 µM

Question: And the MIC90 [5]?
Answer: >1 µM

Question: Which “activity” value [5] does the source give for `Nc1ccc(NC(=O)c2cc(Cl)ccc2O)c(Cl)c1` [Compound 5, N-(4-amino-2-chlorophenyl)-5-chloro-2-hydroxybenzamide hydrochloride] here?
Answer: all activity was lost; also recorded: destroyed

Question: With `O=C(Oc1ccc(Cl)cc1C(=O)Nc1ccc([N+](=O)[O-])cc1Cl)c1ccccc1` [Compound 7a, 4-chloro-2-((2-chloro-4-nitrophenyl)carbamoyl)phenyl benzoate] as the compound, how does the “activity” value [5] read?
Answer: apparent increase in potency over 4

Question: And the Toxicity [1]?
Answer: >1000 nM

Question: And the “efficacy against TM91-C235 compared with D6” value [7]?
Answer: equally effective

Question: And the “static or cidal effect” value [8]?
Answer: parasitocidal; also recorded: cidal

Question: What about the “duration of treatment giving a cidal effect” value [8] of the same compound?
Answer: cidal effect after four days of treatment

Question: What about the “growth of insertional mutant parasites in the presence of compound” value [4] of the same compound?
Answer: No parasite growth

Question: And the stability against hydrolysis [9]?
Answer: hydrolytically labile

Question: Which stability against hydrolysis [9] does the source give for `COC(=O)[C@@H]1CCCN1C(=O)Oc1ccc(Cl)cc1C(=O)Nc1ccc([N+](=O)[O-])cc1Cl` [Compound 7b, (S)-1-(4-chloro-2-((2-chloro-4-nitrophenyl)carbamoyl)phenyl) 2-methyl pyrrolidine-1,2-dicarboxylate] here?
Answer: much more stable against hydrolysis

Question: With `O=C(Nc1ccc([N+](=O)[O-])cc1Cl)c1cc(Cl)ccc1OC(=O)N1CCOCC1` [Compound 7c, 4-chloro-2-((2-chloro-4-nitrophenyl)carbamoyl)phenyl morpholine-4-carboxylate] as the compound, how does the “activity” value [5] read?
Answer: devoid of activity

Question: And the stability against hydrolysis [9]?
Answer: much more stable against hydrolysis

Question: Which “activity” value [5] does the source give for `CN1CCN(C(=O)Oc2ccc(Cl)cc2C(=O)Nc2ccc([N+](=O)[O-])cc2Cl)CC1` [Compound 7d, 4-chloro-2-((2-chloro-4-nitrophenyl)carbamoyl)phenyl 4-methylpiperazine-1-carboxylate] here?
Answer: modest activity; also recorded: devoid of activity

Question: What about the stability against hydrolysis [9] of the same compound?
Answer: much more stable against hydrolysis

Question: Which Toxicity [1] does the source give for `CN(CC(=O)NN)C(=O)Oc1ccc(Cl)cc1C(=O)Nc1ccc([N+](=O)[O-])cc1Cl.Cl` [Compound 14a, 4-chloro-2-((2-chloro-4-nitrophenyl)carbamoyl)phenyl (2-hydrazinyl-2-oxoethyl)(methyl) carbamate hydrochloride] here?
Answer: >1000 nM

Question: And the “efficacy against TM91-C235 compared with D6” value [7]?
Answer: equally effective

Question: What about the “static or cidal effect” value [8] of the same compound?
Answer: cidal

Question: And the “duration of treatment giving a cidal effect” value [8]?
Answer: cidal effect after ten days of treatment

Question: What about the “Day of Death” value ([2]; 25 mg/kg oral gavage) of the same compound?
Answer: None

Question: What about the “Day of Death” value ([2]; 100 mg/kg oral gavage) of the same compound?
Answer: None

Question: And the “toxic effects on oral dosing (survival, well-being criteria)” value [2]?
Answer: all mice were alive and appeared healthy

Question: What about the increased survival [10] of the same compound?
Answer: 1 days

Question: Which MIC50 [5] does the source give for “N-(2,3-dihydrobenzo[b][1,4]dioxin-6-yl)-2-hydroxybenzamide [Compound 3ab]” here?
Answer: >1 µM

Question: And the MIC90 [5]?
Answer: >1 µM

Question: And the “activity” value [5]?
Answer: devoid of activity; also recorded: inactive

Question: With “N-(2,4-dichlorophenyl)-5-chloro-2-hydroxybenzamide [Compound 3n]” as the compound, how does the “activity” value [5] read?
Answer: slight activity; also recorded: active

Question: For “N-(2,4-difluorophenyl)-5-chloro-2-hydroxybenzamide [Compound 3o]”, which MIC50 [5] is on record?
Answer: >1 µM

Question: And the MIC90 [5]?
Answer: >1 µM

Question: What about the “activity” value [5] of the same compound?
Answer: inactive

Question: Which “activity” value [5] does the source give for “N-(2-chloro-5-nitrophenyl)-5-methyl-2-hydroxybenzamide [Compound 3m]” here?
Answer: decreased potency; also recorded: inactive; also recorded: about one-half as active as 4
